# Bioassay records: PubChem, several laboratories
# GSTO1 inh – inhibitors of recombinant GSTO1, primary screen, counter-screen for RBBP9 inhibitor project, biochemical, fluorescence polarization; activity-based probe fluorescence polarization; 1.1% of 300,000 active; inhibition, % at 5.96 µM;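 active = inhibition above the campaign mean inhibition plus 3 SD, cut at about 35% in these data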
# TCR CD3 inh – inhibitors of human TCR-CD3 interaction, primary screen, biochemical, fluorescence, TAMRA-labeled TCR probe; T-cell receptor (TCR); inhibition, % at 9.4 µM; 0.37% of 360,000 active; AID 651800, 2012; in the data active = inhibition above about 19%;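 note: recombinant mutant TCR 2C K166C tagged with TAMRA read by polarization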
# PAD4 FP inh – human PAD4 inhibitors, primary screen, biochemical, fluorescence polarization, 1536-well format; recombinant PAD4, RCA probe fluorescence polarization; AID 485272, 2010; inhibition, % at 6.36 µM; 0.41% of 330,000 active; Protein-arginine deiminase type-4 (Homo sapiens), Q9UM07;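 active = percent inhibition above a cutoff equal to the mean of all tested compounds plus 3 SD, cut at about 15% in these data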
# TDP2 absorb – human TDP2 enzyme inhibitors, primary screen, biochemical, epi absorbance, recombinant enzyme; Tyrosyl-DNA phosphodiesterase 2 (Homo sapiens), O95551; 0.34% of 370,000 active; inhibition, % at 12.8 µM; T5PNP hydrolysis, p-nitrophenol absorbance 415 nm;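 active = inhibition above the mean of all tested compounds plus 3 SD, set per campaign, cut at about 25% in these data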
#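 Assay system: Recombinant human TDP2 | Quantity: 120 nM TDP2 per well | Incubation: 2 h at 37 °C | Signal: Epi absorbance | Evaluation: Percent inhibition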
# Apaf1 inhib – inhibitors of human Apaf-1 apoptosome, primary screen, biochemical, DEVD-Rh110 fluorescence, uHTS. Apoptotic protease-activating factor 1 (Homo sapiens), O14727. reconstituted apoptosome caspase-3 activity. inhibition, % at 20 µM. 0.71% of 330,000 active. AID 489030, 2010; active = inhibition of at least 40% at 20 µM
#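 System – cell-free apoptosome with Apaf-1, procaspase-3 and caspase-9 · Buffer or medium – pH 7.5 Hepes buffer with CHAPS, BSA, DTT · Also added – cytochrome c with DEVD-Rh110 · Times – 30 min compound preincubation, 50 min activation, room temperature · Technique – Rh110 fluorescence intensity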
# SIAE inh – human SIAE inhibitors, primary screen, biochemical, fluorescence polarization, FP-Rh probe, 1536-well HTS. SIAE FP-Rh probe binding. 0.69% of 370,000 active. inhibition, % at 9.66 µM. AID 1053197, 2014;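 active = inhibition above a cutoff: mean of compounds within the control limits plus 3 SD of those, cut at about 17% in these data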
# Target sequence (Q9HAT2 whole entry, looked up): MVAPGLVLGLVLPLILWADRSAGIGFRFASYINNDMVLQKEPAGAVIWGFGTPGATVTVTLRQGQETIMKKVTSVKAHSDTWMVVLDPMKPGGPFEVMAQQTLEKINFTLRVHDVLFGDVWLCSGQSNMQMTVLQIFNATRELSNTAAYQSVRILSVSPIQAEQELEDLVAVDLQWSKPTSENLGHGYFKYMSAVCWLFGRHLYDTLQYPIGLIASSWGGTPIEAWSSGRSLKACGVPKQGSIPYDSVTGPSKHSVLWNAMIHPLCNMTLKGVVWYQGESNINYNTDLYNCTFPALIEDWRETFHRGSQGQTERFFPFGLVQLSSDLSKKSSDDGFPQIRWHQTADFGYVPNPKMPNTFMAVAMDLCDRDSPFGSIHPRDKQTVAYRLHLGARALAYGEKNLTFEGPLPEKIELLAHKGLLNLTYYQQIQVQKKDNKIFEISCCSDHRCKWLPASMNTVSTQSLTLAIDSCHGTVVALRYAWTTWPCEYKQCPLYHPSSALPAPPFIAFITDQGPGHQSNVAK
# SIAE inh conf – human SIAE inhibitors, retest, confirmation, biochemical, fluorescence polarization, FP-Rh probe, triplicate. 13% of 2,300 active. SIAE FP-Rh activity-based probe. inhibition, % at 9.66 µM. shares compounds with SIAE inh;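 active = mean inhibition of the replicates above the hit cutoff set in the primary screen, cut at about 17% in these data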;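 note: inhibitors lower polarization as more probe stays unbound to SIAE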
# A number is an active result; - = inactive; . = no result given. Compounds with a hit are over-represented: about 2.4% of the library has one in this group of screens.
SMILES,GSTO1 inh,TCR CD3 inh,PAD4 FP inh,TDP2 absorb,Apaf1 inhib,SIAE inh,SIAE inh conf
COc1ccccc1CN1CC(C(=O)NCCN2CCOC2=O)CCC1=O (stereo not given),.,-,.,-,-,-,.
COc1ccc(C2CC(=O)Nc3ccccc3S2(=O)=O)cc1OC (stereo not given),-,-,-,-,-,18.2,-
Cc1cccc(OCC(=O)OC2CCN(C)CC2)c1,-,-,-,-,-,-,.
O=C(Nc1ccc2[nH]c(=S)sc2c1)Nc1ccccc1F,-,-,-,-,-,26.2,-
CCN(c1nc(C)cc(OC)n1)S(=O)(=O)c1ccccc1,-,-,-,-,-,17.7,-
C/C(=N\NC(=O)c1ccccc1O)c1ccc(NC(=O)Cc2ccccc2)cc1,-,-,-,-,-,17.6,-
Oc1nc(Nc2cccc(Cl)c2)sc1/C=C1\C=Nc2ccccc21,-,-,-,-,-,26,-
OCC1(CCc2ccccc2)CCCN(C/C=C/c2ccccc2)C1 (stereo not given),-,-,-,-,-,18.5,-
CN(CC(=O)Nc1cccc(F)c1)C(=O)c1ccc(C2SCCS2)cc1,-,-,-,-,-,20,48
Cc1ccc(C(=O)c2ccccc2C(=O)OCC(=O)NC(=O)NC(C)(C)C)cc1,-,-,-,-,-,-,.
CCOc1ccc(CN2CCNC(=O)C2CC(=O)NCc2ccccn2)cc1 (stereo not given),-,-,-,-,-,18,-
Cc1ccc(SCC(=O)OCC(=O)N(CCC#N)c2ccccc2)cc1C,-,-,-,-,-,29.4,-
F[B-](F)(F)c1cnc2ccccc2c1,.,-,.,-,.,-,.
CC1CCN(c2nc(N(C)c3ccccc3)nc(N)c2[N+](=O)[O-])CC1,-,-,-,-,-,-,.
Nc1c(C(=O)O)cnc2nc(N3CCOCC3)nn12,-,-,-,-,-,-,.
C/C(=N\NC(=O)c1ccc(N2CCCC2=O)cc1)c1ccccc1,-,-,-,-,-,-,.
COc1ccc(N=Nc2ccc(O)c3ncccc23)cc1,-,-,-,-,-,-,.
O=C(CN1C(=O)NC2(CCCCC2)C1=O)N1CCN(S(=O)(=O)c2cccc([N+](=O)[O-])c2)CC1,.,-,-,-,-,18.4,-
CC(C)C(=O)c1cn(CC(=O)O)c2ccccc12,-,-,-,-,-,19,-
CC(=O)C1=C(C)OC(N)=C(C#N)C1c1ccncc1 (stereo not given),-,-,-,-,-,-,.
CCN1CCN(C(=O)/C(=C/c2ccco2)NC(=O)c2ccccc2)CC1,-,-,-,-,-,18,-
CN(C)c1ccc(NC(=O)Nc2ccc3c(c2)c(=O)n(C)n3Cc2ccc(Cl)cc2)cc1,.,-,.,-,.,27.0,-
CS(=O)(=O)N1CCN(c2ccc(NC(=S)NC(=O)c3ccccc3[N+](=O)[O-])cc2)CC1,-,-,-,-,-,20.4,-
CCOC(=O)N1CCN(C(=O)c2noc3c2COc2ccccc2-3)CC1,-,-,-,-,-,-,.
CCCOc1ccc(C2=NNC(c3cccs3)=Nc3ccc(OC)cc32)cc1,-,-,-,-,-,-,.
SMILES,GSTO1 inh,TCR CD3 inh,PAD4 FP inh,TDP2 absorb,Apaf1 inhib,SIAE inh,SIAE inh conf
O=C(C1CCCCC1)N1CCN(c2nc(-c3ccc(F)cc3)cs2)CC1,-,-,-,-,-,-,.
Cc1ccc(NC(=O)/C(=C\c2ccc([N+](=O)[O-])cc2)NC(=O)c2ccccc2)cc1,-,-,-,-,-,-,.
CCCn1ncc(CN2CCC(Cc3cccc(F)c3)(C(=O)OCC)CC2)c1C,-,-,-,-,-,-,.
COc1ccccc1C(=O)OCC(=O)c1ccc(CNC(C)=O)s1,.,-,-,-,-,-,.
c1ccc(-c2nnc(CSc3nnc(-c4ccncc4)n3Cc3ccco3)o2)cc1,-,-,-,-,-,-,.
CCOc1ccccc1/C=N/n1nnnc1N,-,-,-,-,-,-,.
Cc1c(C(=O)N(C)C)sc(NC(=O)c2cc([N+](=O)[O-])cc([N+](=O)[O-])c2)c1C#N,-,-,-,-,-,-,.
COc1ccc(NC(=O)Nc2cccs2)cc1OC,-,-,-,-,-,18,-
O=C1NC[C@@H](CCCCN2CCN(Cc3ccccc3)C(=O)C2=O)N(CCC2CCCCC2)C1=O,.,-,.,-,.,18.3,-
O=C(CCC(=O)N/N=C/c1ccc(Br)s1)NCc1ccccc1,-,-,-,-,-,-,.
Oc1ccccc1N=N/C(=N/Nc1ccccc1O)c1ccccc1,-,-,-,-,-,-,.
CC(=O)NC1(C(F)(F)F)C(=O)Nc2c1c(=O)[nH]c(=O)n2CCc1ccccc1 (stereo not given),-,-,-,-,-,-,.
Cc1ccc(C)c(NC(=O)c2cc3ccccn3n2)c1,-,-,-,-,-,-,.
CCOC(=O)c1nn(-c2ccc(OC)cc2)c(=O)c2c(N)scc12,-,-,-,-,-,-,.
CCn1c(CCl)nc2cc(S(=O)(=O)N3CCOCC3)ccc21,.,-,-,-,-,17.8,-
Cc1ccc(N/N=C(\C#N)C(N)=S)c(C)c1,-,-,-,-,.,54,-
O=S(=O)(/N=C(/NNS(=O)(=O)c1ccccc1)c1ccccc1)c1ccccc1,-,-,-,-,-,-,.
O=C(Nc1ccc2c(c1)OCCO2)NC1(C(F)(F)F)Oc2ccccc2O1,-,-,-,-,-,-,.
COc1ccc(-c2nc(SCC(=O)NC3CCCC3)c(-c3ccc(OC)cc3)[nH]2)cc1,-,-,-,-,-,18,-
CN(C(=O)c1cc(C(=O)N(C)c2ccccc2)cc([N+](=O)[O-])c1)c1ccccc1,-,-,-,-,-,-,.
O=C(COc1ccc(Cl)cc1Cl)N1CCCCCC1,-,-,-,-,-,18,-
CCN(CC)c1ccc(/C=N/NC(=O)c2c[nH]c3ccccc23)cc1,-,-,-,-,-,24,-
CCCc1c(C(=O)N/N=C(\C)c2cccnc2)nnn1-c1nonc1N,.,-,.,-,.,-,.
COc1cc(/C=N\NC(=O)c2ccc(Cn3cc(Br)c([N+](=O)[O-])n3)o2)cc(OC)c1O,-,-,-,-,-,17,-
CC1Cc2nc(SCC(=O)NCC3CCCO3)n(C)c(=O)c2S1 (stereo not given),-,-,-,-,-,19.7,-
